# “Also recorded” adds a separate entry of the source.
# Key:
# human wild-type CFTR [1] = target: T1, human wild-type CFTR (Homo sapiens, UniProt P13569); test: Fluorescence plate reader assay of CFTR function; assay type: cell-based; conditions: for CFTR activation activity (in words): plate reader assay, structure-activity discussion
# Procedure, shortened: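 FRT cells stably coexpressing human wild-type CFTR and YFP-H148Q, grown near-confluent in 96-well plates. Washed with PBS, then 10 min in PBS with test compound plus 125 nM forskolin. YFP fluorescence read in single wells for 2 s baseline and 12 s after adding iodide solution (final 140 mM). Iodide influx rates give concentration–response curves; EC50 reported as mean ± SEM.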
# mice = conditions: cited from earlier work
# human wild-type CFTR [2] = target: T1, human wild-type CFTR; test: Short-circuit current measurement in CFTR-expressing FRT cells; assay type: cell-based; conditions: data not shown
# [3] = tested on: calcium-activated chloride channels in HT-29 cells; test: Non-TMEM16A CaCC activity in HT-29 cells expressing YFP; assay type: cell-based; conditions: 10 μM
# Procedure, shortened: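 HT-29 cells expressing YFP used for non-TMEM16A calcium-activated chloride channel activity, with test compound at 10 μM. Iodide influx rate computed from YFP fluorescence.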
# cytoplasmic calcium = test: Cytoplasmic calcium by Fluo-4 fluorescence in FRT cells; assay type: cell-based, rat; conditions: 10 μM, 5 min pretreatment, 100 μM ATP
# cellular cAMP level = test: Cellular cAMP in FRT cells; assay type: cell-based, rat; conditions: 10 μM, 10 min, without or with 90 nM forskolin
# [4] = tested on: loperamide-induced constipation in CD1 mice; test: Loperamide-induced mouse model of acute constipation; assay type: in vivo; conditions: oral, 1 h before loperamide, 3-h stool
# Procedure, shortened: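 CD1 mice aged 8–10 weeks got test compound or vehicle orally 1 h before loperamide 0.3 mg/kg ip. Vehicle was saline with 5% DMSO and 10% Kolliphor HS 15. Mice kept in metabolic cages with free food and water; stool collected for 3 h. Total weight, pellet count and water content (wet vs dry weight) measured. Mean ± SEM; unpaired Student's t-test, P < 0.05.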
# TMEM16A = target: T2, TMEM16A (Homo sapiens, UniProt Q5XXA6); test: TMEM16A activity in FRT cells expressing YFP; assay type: cell-based; conditions: 10 μM
# T2 sequence (Q5XXA6 1-986): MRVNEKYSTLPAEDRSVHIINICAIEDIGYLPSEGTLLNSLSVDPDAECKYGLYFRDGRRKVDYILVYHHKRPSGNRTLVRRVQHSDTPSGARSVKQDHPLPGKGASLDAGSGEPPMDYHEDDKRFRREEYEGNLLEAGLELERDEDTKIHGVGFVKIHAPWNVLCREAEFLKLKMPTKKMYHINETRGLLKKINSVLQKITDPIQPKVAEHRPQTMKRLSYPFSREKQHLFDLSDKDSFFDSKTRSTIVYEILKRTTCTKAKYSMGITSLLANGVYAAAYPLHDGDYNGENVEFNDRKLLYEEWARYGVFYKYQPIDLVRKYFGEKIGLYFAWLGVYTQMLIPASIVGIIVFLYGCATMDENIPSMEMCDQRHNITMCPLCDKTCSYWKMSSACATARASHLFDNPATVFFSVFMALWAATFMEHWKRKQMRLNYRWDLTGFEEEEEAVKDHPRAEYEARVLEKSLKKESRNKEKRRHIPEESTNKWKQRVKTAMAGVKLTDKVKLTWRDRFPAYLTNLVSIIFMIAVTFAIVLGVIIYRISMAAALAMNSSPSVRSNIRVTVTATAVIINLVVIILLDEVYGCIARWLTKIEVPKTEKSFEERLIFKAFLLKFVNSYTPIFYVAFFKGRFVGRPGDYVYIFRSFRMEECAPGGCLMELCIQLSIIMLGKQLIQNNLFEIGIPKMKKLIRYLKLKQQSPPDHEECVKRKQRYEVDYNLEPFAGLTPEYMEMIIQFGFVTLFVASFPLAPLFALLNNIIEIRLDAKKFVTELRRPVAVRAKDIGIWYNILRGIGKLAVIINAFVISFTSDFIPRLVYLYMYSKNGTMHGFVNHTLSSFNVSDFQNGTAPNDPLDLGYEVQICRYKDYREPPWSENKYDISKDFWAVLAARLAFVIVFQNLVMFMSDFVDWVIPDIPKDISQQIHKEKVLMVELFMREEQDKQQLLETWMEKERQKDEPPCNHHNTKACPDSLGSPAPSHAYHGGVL
# Procedure, shortened: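 FRT cells coexpressing YFP and TMEM16A, tested with 10 μM test compound. Run like the YFP iodide-influx plate reader assay; iodide influx rate computed from fluorescence.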
# [5] = In vitro hepatic microsomal metabolic stability; assay type: in vitro ADME, human; conditions: 60 min, hepatic microsomes, NADPH, 5 μM
# T1 sequence (P13569 whole entry): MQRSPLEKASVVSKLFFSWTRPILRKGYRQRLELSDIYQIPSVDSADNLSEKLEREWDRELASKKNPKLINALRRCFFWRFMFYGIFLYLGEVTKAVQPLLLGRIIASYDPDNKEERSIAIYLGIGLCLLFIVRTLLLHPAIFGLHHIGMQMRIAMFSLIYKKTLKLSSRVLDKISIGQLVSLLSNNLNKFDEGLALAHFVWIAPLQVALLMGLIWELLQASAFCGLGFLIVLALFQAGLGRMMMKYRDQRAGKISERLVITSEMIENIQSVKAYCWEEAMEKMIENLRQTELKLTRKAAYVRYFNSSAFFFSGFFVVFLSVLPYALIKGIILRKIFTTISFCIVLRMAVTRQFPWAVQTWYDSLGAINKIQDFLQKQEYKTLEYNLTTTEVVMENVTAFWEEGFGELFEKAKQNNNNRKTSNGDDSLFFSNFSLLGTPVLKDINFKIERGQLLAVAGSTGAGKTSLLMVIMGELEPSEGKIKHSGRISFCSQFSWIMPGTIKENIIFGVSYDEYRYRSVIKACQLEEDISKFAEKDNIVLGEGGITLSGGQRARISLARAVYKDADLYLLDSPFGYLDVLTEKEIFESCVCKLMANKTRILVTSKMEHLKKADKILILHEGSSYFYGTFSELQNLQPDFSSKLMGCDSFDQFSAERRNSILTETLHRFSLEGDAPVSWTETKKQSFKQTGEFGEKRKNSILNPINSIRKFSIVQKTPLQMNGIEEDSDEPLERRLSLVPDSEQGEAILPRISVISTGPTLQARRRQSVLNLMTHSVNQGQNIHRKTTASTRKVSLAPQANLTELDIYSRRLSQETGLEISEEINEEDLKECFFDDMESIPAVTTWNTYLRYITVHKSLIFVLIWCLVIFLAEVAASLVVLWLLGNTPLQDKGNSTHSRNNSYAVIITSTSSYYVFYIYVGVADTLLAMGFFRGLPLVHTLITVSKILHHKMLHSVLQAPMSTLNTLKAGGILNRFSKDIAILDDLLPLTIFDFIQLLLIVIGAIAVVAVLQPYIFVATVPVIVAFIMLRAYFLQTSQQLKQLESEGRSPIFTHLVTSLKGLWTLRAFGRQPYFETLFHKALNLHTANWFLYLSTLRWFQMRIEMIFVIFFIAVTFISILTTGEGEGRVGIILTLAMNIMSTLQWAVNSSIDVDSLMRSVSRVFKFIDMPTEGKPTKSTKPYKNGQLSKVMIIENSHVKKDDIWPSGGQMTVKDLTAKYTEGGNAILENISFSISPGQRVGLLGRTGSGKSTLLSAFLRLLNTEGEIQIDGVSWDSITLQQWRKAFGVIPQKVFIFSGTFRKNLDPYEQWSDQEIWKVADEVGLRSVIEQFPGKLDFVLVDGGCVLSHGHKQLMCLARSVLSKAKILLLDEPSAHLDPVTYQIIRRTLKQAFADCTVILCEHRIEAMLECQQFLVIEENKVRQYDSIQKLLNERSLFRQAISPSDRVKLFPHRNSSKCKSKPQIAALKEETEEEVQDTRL
Compound,CFTR activation activity (in words) (human wild-type CFTR [1]),other results
"O=c1c(-c2ccc(C(F)(F)F)cc2)nc2ccccc2n1Cc1ccccc1 [1f, 1-Benzyl-3-(4-(trifluoromethyl)phenyl)quinoxalin-2(1H)-one]",low activity,–
"O=c1c(-c2cccc([N+](=O)[O-])c2)nc2cc(Cl)c(Cl)cc2n1Cc1ccccc1 [2d, 1-Benzyl-6,7-dichloro-3-(3-nitrophenyl)quinoxalin-2(1H)-one]",reduced activity,–
"O=c1c(-c2ccccc2)nc2ccccc2n1Cc1ccccc1 [1h, 1-Benzyl-3-phenylquinoxalin-2(1H)-one]",significantly lower activity,–
"Cc1cc2nc(-c3cccc([N+](=O)[O-])c3)c(=O)n(Cc3ccccc3)c2cc1C [2i, 1-Benzyl-6,7-dimethyl-3-(3-nitrophenyl)quinoxalin-2(1H)-one]",reduced activity,–
"O=c1c(-c2cccc([N+](=O)[O-])c2)nc2ccccc2n1Cc1cccc2ccccc12 [3f, 1-(Naphthalen-1-ylmethyl)-3-(3-nitrophenyl)quinoxalin-2(1H)-one]",significantly reduced activity,–
Nc1ccc([N+](=O)[O-])cc1-c1nc2ccccc2n(Cc2ccccc2)c1=O [compound 4],–,Off-target actions or toxicity (mice; chronic administration in mice): no apparent off-target actions or toxicity; Metabolism (mice): rapid metabolism; Oral bioavailability (mice; mice): minimal oral bioavailability
"O=c1c(-c2cccc([N+](=O)[O-])c2)nc2ccccc2n1Cc1cccs1 [3j, 3-(3-Nitrophenyl)-1-(thiophen-2-ylmethyl)quinoxalin-2(1H)-one]",comparable activity,–
"O=c1c(-c2cccc([N+](=O)[O-])c2)nc2cc(Cl)ccc2n1Cc1ccccc1 [2b, 1-Benzyl-6-chloro-3-(3-nitrophenyl)quinoxalin-2(1H)-one]",good activity,–
"O=c1c(-c2ccc3nonc3c2)nc2ccccc2n1Cc1ccccc1 [1m, 3-(Benzo[c][1,2,5]oxadiazol-5-yl)-1-benzylquinoxalin-2(1H)-one]",comparable potency to the nitro analog,–
"O=c1c(-c2cccc([N+](=O)[O-])c2)nc2ccccc2n1Cc1ccccc1 [1c, 1-Benzyl-3-(3-nitrophenyl)quinoxalin-2(1H)-one]",–,"Potency in nonpermeabilized versus permeabilized CFTR-expressing FRT cells (human wild-type CFTR [2]): similar; Inhibition or activation of calcium-activated chloride channels [3]: neither inhibited nor activated; Effect on cytoplasmic calcium and ATP-stimulated calcium elevation (cytoplasmic calcium): nor did it elevate cytoplasmic calcium or inhibit the ATP-stimulated elevation in cytoplasmic calcium; Increase in potency compared to 4 (human wild-type CFTR [1]; CFTR activation potency relative to 4): ~10 fold; Effect on cellular cAMP level (cellular cAMP level): did not affect; Stool weight, pellet number and hydration [4]: fully normalized; Inhibition or activation of TMEM16A (TMEM16A): neither inhibited nor activated; Compound metabolized [5]: < 40%"
"O=c1c(-c2cccc([N+](=O)[O-])c2)nc2ccccc2n1Cc1ccc2ccccc2c1 [3g, 1-(Naphthalen-2-ylmethyl)-3-(3-nitrophenyl)quinoxalin-2(1H)-one]",significantly reduced activity,–
"O=c1c(-c2cccc([N+](=O)[O-])c2)nc2ccccc2n1Cc1ccco1 [3i, 1-(Furan-2-ylmethyl)-3-(3-nitrophenyl)quinoxalin-2(1H)-one]",comparable activity,–
"O=c1c(-c2cccc([N+](=O)[O-])c2)nc2cc(Br)ccc2n1Cc1ccccc1 [2f, 1-Benzyl-6-bromo-3-(3-nitrophenyl)quinoxalin-2(1H)-one]",good activity; also recorded: underperforms by nearly an order of magnitude compared to unsubstituted 1c,–
"O=c1c(-c2cccc([N+](=O)[O-])c2)nc2cc(F)c(F)cc2n1Cc1ccccc1 [2g, 1-Benzyl-6,7-difluoro-3-(3-nitrophenyl)quinoxalin-2(1H)-one]",reduced activity,–
"N#Cc1cccc(-c2nc3ccccc3n(Cc3ccccc3)c2=O)c1 [1l, 3-(4-Benzyl-3-oxo-3,4-dihydroquinoxalin-2-yl)benzonitrile]",greatly reduced activity,–
"O=c1c(-c2cccc([N+](=O)[O-])c2)nc2ccccc2n1Cc1ccccn1 [3h, 3-(3-Nitrophenyl)-1-(pyridin-2-ylmethyl)quinoxalin-2(1H)-one]",comparable activity,–

# Second part, led by results:
CFTR activation activity (in words) (human wild-type CFTR [1]),Compound,other results
reduced activity,"O=c1c(-c2ccc(F)c([N+](=O)[O-])c2)nc2ccccc2n1Cc1ccccc1 [1i, 1-Benzyl-3-(4-fluoro-3-nitrophenyl)quinoxalin-2(1H)-one]",–
reduced activity,"O=c1c(-c2ccccc2[N+](=O)[O-])nc2ccccc2n1Cc1ccccc1 [1d, 1-Benzyl-3-(2-nitrophenyl)quinoxalin-2(1H)-one]",–
very low activity,"O=C(O)c1ccc([N+](=O)[O-])c(-c2nc3ccccc3n(Cc3ccccc3)c2=O)c1 [1b, 3-(4-Benzyl-3-oxo-3,4-dihydroquinoxalin-2-yl)-4-nitrobenzoic Acid]",–
low activity,"O=c1c(-c2cccc(Br)c2)nc2ccccc2n1Cc1ccccc1 [1g, 1-Benzyl-3-(3-bromophenyl)quinoxalin-2(1H)-one]",–
inactive,"Nc1ccc(C(=O)O)cc1-c1nc2ccccc2n(Cc2ccccc2)c1=O [1k, 4-Amino-3-(4-benzyl-3-oxo-3,4-dihydroquinoxalin-2-yl)benzoic Acid]",–
reduced activity,"O=c1c(-c2ccc([N+](=O)[O-])cc2)nc2ccccc2n1Cc1ccccc1 [1e, 1-Benzyl-3-(4-nitrophenyl)quinoxalin-2(1H)-one]",–
moderately potent,"COC(=O)c1ccc(N)c(-c2nc3ccccc3n(Cc3ccccc3)c2=O)c1 [1j, Methyl 4-Amino-3-(4-benzyl-3-oxo-3,4-dihydroquinoxalin-2-yl)-benzoate]",–
very low activity,"COC(=O)c1ccc([N+](=O)[O-])c(-c2nc3ccccc3n(Cc3ccccc3)c2=O)c1 [1a, Methyl 3-(4-Benzyl-3-oxo-3,4-dihydroquinoxalin-2-yl)-4-nitrobenzoate]",–

# Reference: PMC5463557 (Journal of medicinal chemistry, 2017)
